According to ChEMBL document CHEMBL1152124, “Piperidine variations in search for non-imidazole histamine H(3) receptor ligands” (Bioorg Med Chem, 2008):

Columns and labels:
Histamine H3 receptor [1] = molecular target: T1, Histamine H3 receptor (Homo sapiens, UniProt Q9Y5N1); test: Displacement of [125I]iodoproxyfan from human recombinant histamine H3 receptor expressed in CHO-K1 cells; format: cell-based
Summary of the method: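 Stably transfected CHO-K1 cells washed and harvested in PBS, homogenized in ice-cold 50 mmol/L Na2HPO4/KH2PO4 pH 7.5. Membranes pelleted at 23,000g. Membranes incubated 60 min at 25 °C with 25 pmol/L [125I]iodoproxyfan ± competitor, in triplicate. Stopped by ice-cold medium and filtration through PEI-soaked glass fibre filters; gamma counting. Nonspecific binding defined with imetit. Ki by Cheng-Prusoff; mean of at least triplicate experiments.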

Mus musculus = test: Antagonist activity at histamine H3 receptor in po dosed Swiss mouse cerebral cortex assessed as Ntau-methylhistamine level after 90 mins by radioimmunoassay; format: functional; conditions: 1.5 h
Summary of the method: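 Swiss mice fasted 24 h, then dosed orally. Decapitated 90 min later; cerebral cortex homogenized in 10 vol ice-cold 0.4 M perchloric acid. Nτ-methylhistamine measured by radioimmunoassay. Response related to the maximal rise produced by ciproxifan 3 mg/kg po. At least triplicate experiments; ED50 calculated as mean with SEM.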

Histamine H3 receptor [2] = molecular target: T1, Histamine H3 receptor
Histamine H3 receptor [3] = molecular target: T1, Histamine H3 receptor; test: Displacement of [3H](R)-alpha-methylhistamine from human histamine H3 receptor expressed in rat C6 cells; format: cell-based

T1 sequence (Q9Y5N1 whole entry): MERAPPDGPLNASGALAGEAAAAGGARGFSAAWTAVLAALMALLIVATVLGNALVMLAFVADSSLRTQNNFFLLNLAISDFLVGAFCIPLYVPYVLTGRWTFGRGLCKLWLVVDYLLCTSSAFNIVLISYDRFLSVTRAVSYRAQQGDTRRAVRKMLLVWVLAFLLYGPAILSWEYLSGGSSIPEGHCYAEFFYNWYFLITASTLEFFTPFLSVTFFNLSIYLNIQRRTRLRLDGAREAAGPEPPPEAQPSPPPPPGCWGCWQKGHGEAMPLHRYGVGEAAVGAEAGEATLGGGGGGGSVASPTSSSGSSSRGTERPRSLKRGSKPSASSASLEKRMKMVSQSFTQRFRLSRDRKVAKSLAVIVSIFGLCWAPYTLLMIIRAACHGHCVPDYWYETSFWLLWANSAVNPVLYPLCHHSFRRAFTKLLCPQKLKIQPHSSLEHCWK

Compound `Cc1ccc(OCCN2CCC(N3CCCCC3)CC2)cc1` has a Ki (Histamine H3 receptor [1]; read-out: Ki) of 300 nM.

`c1ccc(CCCOCCCN2CCc3ccccc3C2)cc1` showed a Ki (Histamine H3 receptor [1]; read-out: Ki) of 560 nM and an ED50 (Mus musculus) of over 10 mg/kg.

For `Clc1ccc(CCCOCCCN2CCCCC2)cc1` [PITOLISANT], the ED50 (Mus musculus) was 1.6 mg/kg.

In the case of `CCCC1CCN(CCCOCCCc2ccccc2)CC1`, the Ki (Histamine H3 receptor [1]; read-out: Ki) is reported as 249 nM and the ED50 (Mus musculus) is reported as over 10 mg/kg.

For `c1ccc(COCCCc2c[nH]cn2)cc1` [PROXYFAN], the Ki (Histamine H3 receptor [1]; read-out: pKi (converted)) was 2.51 nM and the ED50 (Mus musculus) was over 10 mg/kg.

Work on `c1ccc(CCCOCCCN2CCC3CCCCC3C2)cc1` (centres undefined) yielded a Ki (Histamine H3 receptor [1]; read-out: Ki) of 393 nM and an ED50 (Mus musculus) of over 10 mg/kg.

`Clc1cccc(OCCN2CCC(N3CCCCC3)CC2)c1` was tested, and the Ki (Histamine H3 receptor [1]; read-out: Ki) was 235 nM.

With `CNC(=O)c1ccc(Oc2ccc3c(c2)CCN(C2CCC2)CC3)nc1` the pKb (Histamine H3 receptor [2]) was 9.3.

`CC(C)(C)c1ccc(OCCCN2CCC(N3CCCCC3)CC2)cc1` showed a Ki (Histamine H3 receptor [1]; read-out: Ki) of 100 nM and an ED50 (Mus musculus) of over 20 mg/kg.

`FC(F)(F)c1cccc(OCCN2CCC(N3CCCCC3)CC2)c1` showed a Ki (Histamine H3 receptor [1]; read-out: Ki) of 164 nM.

For `c1ccc(CCCOCCCN2CCC(Cc3ccccc3)CC2)cc1`, the Ki (Histamine H3 receptor [1]; read-out: Ki) was 326 nM and the ED50 (Mus musculus) was over 10 mg/kg.

For `COc1cccc(OCCCN2CCC(N3CCCCC3)CC2)c1`, the Ki (Histamine H3 receptor [1]; read-out: Ki) was over 10000 nM and the ED50 (Mus musculus) was over 20 mg/kg.

In the case of `Clc1ccc(OCCN2CCC(N3CCCCC3)CC2)cc1`, the Ki (Histamine H3 receptor [1]; read-out: Ki) is reported as 176 nM.

`c1ccc(CCCOCCCN2CCCCC2)cc1` showed a Ki (Histamine H3 receptor [1]; read-out: pKi (converted)) of 3.16 nM, a Ki (Histamine H3 receptor [3]) of 3.1 nM and an ED50 (Mus musculus) of 3.7 mg/kg.

`Clc1ccc(OCCCN2CCC(N3CCCCC3)CC2)cc1` was tested, and the Ki (Histamine H3 receptor [1]; read-out: Ki) was 165 nM and the ED50 (Mus musculus) was over 20 mg/kg.

`COc1cccc(OCCN2CCC(N3CCCCC3)CC2)c1` showed a Ki (Histamine H3 receptor [1]; read-out: Ki) of 132 nM.

For `C[C@H]1[C@H]2CC[C@H]3[C@@H]4CC=C5C[C@@H](N(C)C)CC[C@]5(C)[C@H]4CC[C@]23CN1C` [CONESSINE], the Ki (Histamine H3 receptor [1]; read-out: pKi (converted)) was 5.01 nM.

`CCCCC1CCN(CCCOCCCc2ccccc2)CC1` gave a Ki (Histamine H3 receptor [1]; read-out: Ki) of 274 nM and an ED50 (Mus musculus) of over 10 mg/kg.
